Shown are actives, neighbours in structure and some others; about 3.4% of the full set was active somewhere.
PHOSPHO1 inh = blocks human PHOSPHO1 phosphatase activity; Q8TCT1; recombinant PHOSPHO1, absorbance phosphatase assay; inhibition, % at 13.3 µM; 290,000 tested, 1.1% active; in the data active = inhibition above about 60%
RanGTP-Impb inh = disruptors of Ran-importin-beta complex formation – biochemical, FRET, CFP-Ran, YFP-importin-beta, homogeneous, primary screen | cell-free CFP-Ran/YFP-importin-beta FRET ratio | inhibition, % (no concentration beside the values) | 300,000 tested, 1.1% active | AID 2216;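 active = more than half of the replicate wells show a fall in the fluorescence ratio signal beyond about 16%, limit read from the data, passing the limit was not always enough; inconclusive = exactly half of the replicate wells pass the set limit; inactive = fewer than half of replicates pass the limit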
Wee1 degr inh = human Wee1 degradation inhibition, primary screen | 220,000 tested, 1.2% active | P30291 | reporter increase, % at 5 µM | HeLa Luc-Wee1K328M stability, luciferase luminescence; 100% = proteasome inhibitor MG132 effect;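 active = activation above the mean of all tested compounds plus 3 SD, set per screening run, cut at about 8.8% in these data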;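 note: cells exposed to compound for 20 h before luminescence read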
Target sequence (P30291 whole entry K328M): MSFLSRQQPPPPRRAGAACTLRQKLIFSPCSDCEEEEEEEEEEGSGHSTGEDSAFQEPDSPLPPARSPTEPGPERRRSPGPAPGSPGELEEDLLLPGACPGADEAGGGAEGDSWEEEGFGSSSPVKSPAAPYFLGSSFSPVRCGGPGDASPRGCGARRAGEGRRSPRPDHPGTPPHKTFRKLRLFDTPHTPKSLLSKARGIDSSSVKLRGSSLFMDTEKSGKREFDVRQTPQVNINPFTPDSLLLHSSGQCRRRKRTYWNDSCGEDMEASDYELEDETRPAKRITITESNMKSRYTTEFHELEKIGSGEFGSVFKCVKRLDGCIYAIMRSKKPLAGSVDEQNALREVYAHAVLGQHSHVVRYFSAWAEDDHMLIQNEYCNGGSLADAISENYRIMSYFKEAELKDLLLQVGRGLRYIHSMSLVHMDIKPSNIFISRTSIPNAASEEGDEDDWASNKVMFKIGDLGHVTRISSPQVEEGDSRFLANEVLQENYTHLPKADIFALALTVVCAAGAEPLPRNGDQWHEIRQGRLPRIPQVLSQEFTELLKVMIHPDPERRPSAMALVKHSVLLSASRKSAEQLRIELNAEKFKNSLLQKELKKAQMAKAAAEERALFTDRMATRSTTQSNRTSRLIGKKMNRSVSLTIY
Runt-CBFb FRET = Runt domain-CBFb interaction inhibition; inhibition, % at 20 µM; 220,000 tested, 0.46% active; AID 1496; Cerulean-Runt/Venus-CBFb FRET ratio 530/480, 1 h;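 active = inhibition over about 50% at 20 µM in the single-dose screen, limit read from the data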
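System: Cerulean-labeled Runt domain protein | Quantity: 100 nM of each labeled protein | Schedule: 1 h compound exposure, room temperature | Detection: Fluorescence energy transfer, 422 nm excitation, 530/480 nm emission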
Efa HMGR inh = E. faecalis class II HMG-CoA reductase inhibition. 190,000 tested, 0.41% active. purified E. faecalis HMGR, NADPH absorbance 340 nm kinetic. inhibition, % at 10 µM;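 active = inhibition above a set limit, the median over all tested compounds plus 3 SD, cut at about 9.5% in these data; inconclusive = no clear call, values can overlap the other calls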;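 note: enzyme runs in reverse so mevalonate oxidation gives rising NADPH absorbance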
Runt-SMMHC FRET = Runt domain-CBFb-SMMHC interaction inhibition; Q01196+Q13951; Cerulean-Runt/Venus-CBFb-SMMHC FRET ratio 530/480, 1 h; inhibition, % at 20 µM; 220,000 tested, 0.74% active;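 active = mean inhibition across duplicate retests at 20 µM reaching about 50%, limit read from the data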;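 note: inhibitors lower the FRET ratio by blocking Runt binding to CBFb-SMMHC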
Hits are given with their value; . = inactive; ? = inconclusive; / = no result given.

SMILES	PHOSPHO1 inh	RanGTP-Impb inh	Wee1 degr inh	Runt-CBFb FRET	Efa HMGR inh	Runt-SMMHC FRET
CCOc1ccc(NC(=S)/C(=C(\[O-])c2ccc(C)c([N+](=O)[O-])c2)[n+]2ccccc2)cc1	93	?	.	.	.	.
COc1ccc(N2CCN(C(=O)CSc3nnc(-c4cc5ccccc5cc4O)n3C)CC2)cc1	.	.	.	.	.	.
Cc1[nH]c(=O)[nH]c(=O)c1/C=N/NC(=O)[C@@H](N)CC(C)C	.	.	.	.	/	.
CN(C)C(=O)C(OC(=O)c1ccc2ccccc2n1)c1ccccc1 (stereo unspecified)	.	.	/	/	/	/
Cc1cc(C(=O)NC2CCCC(C)C2C)c2ccccc2n1 (stereo unspecified)	/	.	/	/	/	/
Cc1ccc(-n2cnc3sc(C)c(C)c3c2=O)cc1	.	.	.	.	13.3	.
CCCCCCc1cc2cc(C(=O)OCC)c(=O)oc2cc1O	.	189.5	9.9	.	/	83.7
COCCN(Cc1nc(C(c2ccccc2)c2ccccc2)no1)C(C)C	.	.	/	/	/	/
Cc1c(Cl)c(=O)oc2cc(OC(C)C)ccc12	.	.	.	.	.	.
CCC(C(=O)NC(C)(C)C)N(Cc1ccco1)C(=O)Cn1nnc(-c2ccc(F)cc2)n1 (stereo unspecified)	.	.	.	.	.	.
CC(=O)c1ccc(NC(=O)c2ccc3snnc3c2)cc1	.	.	/	/	/	/
Cc1ccc(-n2c(Cn3nc(C(F)F)cc3C(F)F)n[nH]c2=S)cc1	100	.	.	.	.	.
COc1cc(CNC(C)C)ccc1OCC(=O)Nc1cccc2ccccc12	61	.	/	/	/	/
CCCC(NS(=O)(=O)c1ccc(-c2ccc(=O)[nH]n2)s1)c1cccs1 (stereo unspecified)	.	.	/	/	/	/
COC(=O)c1ccc(C)c(NS(=O)(=O)c2ccc(NC(C)=O)cc2)c1	.	.	.	.	.	.
CC1(C)CC(=O)C2=C(C1)N(CCN1CCOCC1)C1=C(C(=O)CC(C)(C)C1)C2c1ccc(Cl)cc1	.	127	.	77	/	88
COCCCNC(=O)c1c(N)n(-c2cccc(S(N)(=O)=O)c2)c2nc3ccccc3nc12	.	104	.	92	.	62
CNC(=O)COc1coc(CN2CCN(Cc3ccccc3)CC2)cc1=O	.	.	/	/	/	/
O=C(NC(=O)c1ccccc1Cl)Nc1ccc(-c2cnco2)cc1	.	.	10.0	.	/	.
O=C(/C=C/c1ccc2ccccc2n1)c1cc(Br)ccc1O	.	.	.	.	/	.
CCCCCCc1cc2cc(C(N)=O)c(=N)oc2cc1O	.	168.1	.	.	.	59.0
Cc1ccc(C(=O)CSc2ncnc3ccccc23)o1	.	/	.	.	.	78
Cc1ccc(-c2nc(C=Nc3ccc(O)cc3)c(O)o2)cc1	.	22.4	.	.	.	.
Cc1cc(C(F)(F)F)nn1Cc1n[nH]c(=S)n1-c1cccc(Cl)c1	84	.	.	.	.	.
COc1ccc(/C=C2\Oc3cc(OC(=O)N4CCOCC4)ccc3C2=O)cc1	.	22.1	.	.	/	.
SMILES	PHOSPHO1 inh	RanGTP-Impb inh	Wee1 degr inh	Runt-CBFb FRET	Efa HMGR inh	Runt-SMMHC FRET
CC1CCN(C(=O)CN2C(=O)C(C)(C)Oc3ccc(C(=O)NC(C)C)cc32)CC1	.	.	/	/	/	/
Cc1ccc(S(=O)(=O)N(C)C)cc1NC(=O)COC(=O)CCC1CCCCC1	/	.	/	/	/	/
O=C(NN=C(Cc1ccccc1)Cc1ccccc1)C1CC1	.	34.3	.	.	.	.
Cc1ccc(NC2CCCN(C(=O)c3ccnc(Cl)c3)C2)cc1C (stereo unspecified)	.	.	/	/	/	/
CCOC(=O)c1c(/N=C/c2ccc(O)cc2O)sc2c1CCC2	.	.	.	.	.	55.8
N#CCCN(C(=O)COc1ccc(F)cc1Br)c1ccccc1F	.	.	.	.	.	.
O=C(Nc1ccc2c(c1)OCCO2)C1CCN(C(=O)c2ccc([N+](=O)[O-])cc2)CC1	66	.	.	.	.	.
CC(=O)Nc1cc(C)nn1-c1nc(C)cc(C)n1	.	.	.	.	.	.
Cc1ccc(Cl)cc1NC(=O)COC(=O)C1CCCC1	.	.	.	.	.	.
CCOc1nc(NCc2ccco2)nc(Nc2ccccc2F)n1	.	.	.	.	13.4	.
COc1ccc(C(=O)Nc2cccc(C(=O)N3CCN(C)CC3)c2)cc1	.	.	.	.	.	.
COc1ccc(-c2ccc(CCC(=O)O)n2CC2CCCO2)cc1 (stereo unspecified)	.	?	.	.	.	75.4
CCOc1ccc(NC(=O)CN(C)C(=O)CCCc2c[nH]c3ccccc23)cc1OCC	/	.	/	/	/	/
Cc1csc(NC(C)c2nc3cc(C(F)(F)F)ccc3n2CCCO)n1 (stereo unspecified)	/	.	/	/	/	/
CCOc1cc(N2CCOCC2)c(OCC)cc1NC(=O)CN1CCN(Cc2ccc3c(c2)OCO3)CC1	.	.	.	.	.	.
CCOC(=O)c1ccc(Nc2ccc([N+](=O)[O-])cn2)cc1	.	19	.	.	.	.
Cn1cc(CN2CCC[C@H]2CO)c(-c2cccc(Cl)c2)n1	.	110.4	.	.	.	.
Nc1c(S(=O)(=O)c2ccccc2)c2nc3ccccc3nc2n1CCN1CCOCC1	.	.	.	.	.	.
Cc1cc(C)c2c(=O)n(CC(=O)N3CCC(N4CCCCC4)CC3)sc2n1	.	.	.	.	.	64
CC(C)CNC(=S)N(CCCN(C)C)Cc1cc2cc3c(cc2[nH]c1=O)OCCO3	.	.	/	/	/	/
CCOC(=O)Cc1csc(NS(=O)(=O)c2ccc(Br)cc2)n1	.	37	.	.	.	.
O=c1[nH]c(CN2CCN(c3ccccc3)CC2)nc2scc(-c3ccccc3)c12	.	.	.	.	.	.
NC(=O)CNC(=O)C1CCCc2c1[nH]c1ccc(Cl)cc21 (stereo unspecified)	.	.	.	.	.	.
COc1ccc(NC(=O)N2CCc3ccccc3C2)cc1	.	.	/	/	/	/
COCCCNC(=O)Nc1ccc(F)cc1F	.	.	.	.	.	.
CCCCCCc1cc2cc(S(=O)(=O)c3ccc(F)c(Cl)c3)c(=O)oc2cc1O	.	130.1	.	.	.	63.2
Fc1ccc(NC(=S)N2CCCc3ccccc32)cc1	95.3	.	.	.	.	.
COc1ccc(NC(=O)C(c2ccccc2)N2CCN(c3ccccn3)CC2)cc1Cl (stereo unspecified)	.	.	.	.	.	.
